This is an account of results in ChEMBL document CHEMBL3352685, “Small-molecule inhibitors of 25-hydroxyvitamin D-24-hydroxylase (CYP24A1): synthesis and biological evaluation” (J Med Chem, 2014).

Molecules are shown by their SMILES. pIC50, pKi: −log10 of the molar value.

Series [1] has as its target T1, 1,25-dihydroxyvitamin D(3) 24-hydroxylase, mitochondrial (Homo sapiens, UniProt Q07973).
T1 sequence (Q07973 whole entry): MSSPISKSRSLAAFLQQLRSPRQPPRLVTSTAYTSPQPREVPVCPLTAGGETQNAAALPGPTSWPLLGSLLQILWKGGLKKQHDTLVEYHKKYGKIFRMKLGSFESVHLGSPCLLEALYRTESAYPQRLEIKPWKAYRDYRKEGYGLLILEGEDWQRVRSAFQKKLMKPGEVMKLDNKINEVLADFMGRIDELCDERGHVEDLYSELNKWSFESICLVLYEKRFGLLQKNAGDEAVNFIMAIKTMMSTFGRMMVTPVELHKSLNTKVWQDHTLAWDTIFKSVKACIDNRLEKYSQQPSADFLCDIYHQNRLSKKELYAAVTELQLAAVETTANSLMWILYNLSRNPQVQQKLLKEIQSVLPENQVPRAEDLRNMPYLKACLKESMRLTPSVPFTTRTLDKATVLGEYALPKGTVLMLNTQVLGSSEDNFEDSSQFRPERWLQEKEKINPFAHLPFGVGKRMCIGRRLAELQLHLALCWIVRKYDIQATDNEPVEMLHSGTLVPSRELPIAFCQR
Kind of series: Inhibition of human MBP-tagged CYP24A1 expressed in Escherichia coli using 1,25(OH)2D3 substrate in presence of bovine adrenodoxin, adrenodoxin reductase and NADPH incubated at 37 degC for 25 mins by HPLC method.

A short description of series [2]: Cytotoxicity against human primary CLL cells. Particulars: read-out: LD50 (the source's name); call rule not given here. Type of series: functional. The method in brief:
(§1)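 Primary CLL cells or normal B-cells from peripheral blood, purified by negative selection (CD3 Dynabeads; >90% purity by flow cytometry). Cultured at 1x10⁶/ml in RPMI with 10% FCS, penicillin/streptomycin and 5 ng/ml IL-4, 37 °C, 5% CO2. Exposed to inhibitor (0–1x10⁻⁷ M) up to 48 h. Annexin V-FITC/PI flow cytometry; LD50 from sigmoidal dose-response; triplicate.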

Series [3] concerns the target T1, 1,25-dihydroxyvitamin D(3) 24-hydroxylase, mitochondrial. Nature of the series: Inhibition of CYP24A1 in human primary CLL cells assessed as increase in VDR-regulated CDKN1A mRNA expression in presence of 100 nM calcitriol incubated for 24 hrs by quantitative RT-PCR method. The series is classed as cell-based. The method in brief:
(§2)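 Primary CLL lymphocytes, purified by negative selection with CD3 beads (>90% purity), cultured in RPMI with 10% FCS, penicillin/streptomycin and 5 ng/ml IL-4 at 37°C, 5% CO2. Inhibitor 0, 0.01, 0.05 or 0.1 µM for 24 h with or without calcitriol (10 or 100 nM). Total RNA reverse transcribed, SYBR Green real-time PCR, 35 cycles. Target mRNA expressed as ratio to RPS14 from crossing points. Duplicates.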

Series [4] shares this target. Kind of series: Inhibition of CYP24A1 in human primary CLL cells assessed as increase in VDR-regulated GADD45alpha mRNA expression at 0.05 to 0.10 uM in presence of 100 nM 1,25(OH)2D3 incubated for 24 hrs by quantitative RT-PCR method. The series is classed as cell-based. The method in brief:
as §2

Series [5] shares this target. Kind of series: Inhibition of CYP24A1 in human primary CLL cells assessed as increase in VDR-regulated CDKN1A mRNA expression at 0.05 to 0.10 uM in presence of 100 nM 1,25(OH)2D3 incubated for 24 hrs by quantitative RT-PCR method. Type of series: cell-based. The essentials: as §2
Series [6] in a line: Induction of apoptosis in human primary CLL cells after 48 hrs by Annexin V/propidium iodide staining based flow cytometry. Type of series: functional. The method in brief: as §1
Background: A flow cytometer gives signals particle by particle.

The nature of series [7]: Induction of apoptosis in normal human B cells after 48 hrs by Annexin V/propidium iodide staining based flow cytometry. Type of series: cell-based, B cell. Particulars: read-out: LD50. The essentials: as §1

With `O=C(NCC(c1ccccc1)n1ccnc1)c1ccc(/C=C/c2ccccc2)cc1` (configuration not stated), in series [1], the pIC50 (in general, the negative decadic logarithm of the IC50, by convention in mol/L) was 6.40 and the negative logarithm of the Ki (pKi) (in general, the Ki on a negative log10 scale, so that one unit is a factor of ten) is 7.55. In addition, in series [2], the CC50 amounted to 27 nM.

For `O=C(NCC(c1ccccc1)n1ccnc1)c1ccc(/C=C/c2ccc(F)cc2)cc1` (configuration not stated), in series [1], the negative logarithm of the IC50 (pIC50) was 6.59 and the pKi is 7.72. The CC50 in series [2] stood at 15 nM.

For the compound `COc1ccc(/C=C/c2ccc(C(=O)NCC(c3ccccc3)n3ccnc3)cc2)cc1` (configuration not stated), in series [1], the pIC50 is 6.47 and the pKi was 7.62. Further, the CC50 in series [2] was 3200 nM.

Take `COc1cc(/C=C/c2ccc(C(=O)NCC(c3ccccc3)n3ccnc3)cc2)cc(OC)c1` (configuration not stated): in series [1], the pIC50 was 6.96. In addition, the negative-log Ki (pKi) in series [1] is 8.11. In addition, in series [2], the CC50 came to 13 nM. For the same compound, the “inhibition (INH)” value is “Dose-dependent effect” in series [3], “Active” in series [4] and “Active” in series [5].

For the compound `COc1cc(/C=C/c2ccc(C(=O)NCC(c3ccccc3)n3ccnc3)cc2)cc(OC)c1OC` (configuration not stated), in series [1], the pIC50 is 6.85 and the pKi was 8.01. The CC50 in series [2] amounted to 3500 nM. In series [4], the “inhibition (INH)” value is recorded as “Active”. Besides, in series [5], the “inhibition (INH)” value is recorded as “Active”.

With `O=C(NCC(c1ccccc1)n1ccnc1)c1ccc(CCc2ccc(F)cc2)cc1` (configuration not stated), in series [1], the negative-log IC50 (pIC50) was 6.29 and the pKi was 7.44.

In the case of `O=C(NCC(c1ccccc1)n1ccnc1)c1ccc(S(=O)(=O)Nc2ccccc2)cc1` (configuration not stated), in series [1], the negative logarithm of the IC50 (pIC50) was 5.89 and the pKi is 7.04.

`COc1cc(/C=C/c2ccc(CCC(=O)C(C)(C)C)cc2)cc(OC)c1`: in series [1], the negative logarithm of the IC50 (pIC50) was 5.68 and the pKi is 6.82.

In the case of `COc1cc(/C=C/c2ccc(CCC(OC(=O)n3ccnc3)C(C)(C)C)cc2)cc(OC)c1` (configuration not stated), in series [1], the pIC50 is 6.80 and the negative-log Ki (pKi) was 7.96.

In the case of `CC(C)(C)C(CCc1ccc(/C=C/c2ccccc2)cc1)OS(C)(=O)=O` (configuration not stated), in series [1], the negative-log IC50 (pIC50) was 5.25 and the pKi was 6.40.

Regarding `COc1cc(/C=C/c2ccc(CCC(OS(C)(=O)=O)C(C)(C)C)cc2)cc(OC)c1` (configuration not stated), in series [1], the negative logarithm of the IC50 (pIC50) was 5.27 and the negative-log Ki (pKi) is 6.42.

As for `COc1cc(/C=C/c2ccc(CCC(OS(=O)(=O)c3ccc(C)cc3)C(C)(C)C)cc2)cc(OC)c1` (configuration not stated), in series [1], the pIC50 is 5.54 and the negative logarithm of the Ki (pKi) is 6.68.

For the compound `CC(C)(C)C(=O)/C(=C/c1ccc(/C=C/c2ccccc2)cc1)n1ccnc1`, in series [1], the pIC50 is 6.74 and the pKi was 7.89.

As to `CC(C)(C)C(=O)C(Cc1ccc(CCc2ccccc2)cc1)n1ccnc1` (configuration not stated), in series [1], the pIC50 is 6.22 and the pKi was 7.38.

In the case of `C=C1CC[C@H](O)C/C1=C/C=C1\CCC[C@]2(C)[C@@H]([C@H](C)CCCOS(=O)(=O)c3ccc(C)cc3)CC[C@@H]12`, the negative-log Ki (pKi) in series [1] is 7.41.

Consider `C=C1[C@H](O)CC(=C/C=C2\CCC[C@]3(C)[C@@H]([C@H](C)Cn4ccnc4)CC[C@@H]23)C[C@H]1O`, for which the pKi in series [1] was 7.68.

`C=C1[C@H](O)CC(=C/C=C2\CCC[C@]3(C)[C@@H]([C@H](C)CCCNC4CC4)CC[C@@H]23)C[C@H]1O`: the negative logarithm of the Ki (pKi) in series [1] is 7.38.

Turning to `C=C1/C(=C\C=C2/CCC[C@]3(C)[C@@H]([C@H](C)CCS(=N)(=O)c4ccccc4)CC[C@@H]23)C[C@@H](O)C[C@@H]1O` (some centres not stated), in series [1], the negative logarithm of the IC50 (pIC50) was 8.19.

`C=C1/C(=C\C=C2/CCC[C@]3(C)[C@@H]([C@H](C)CCCC(C)(C)O)CC[C@@H]23)C[C@@H](O)C[C@@H]1O` [CALCITRIOL] showed an LD50 in series [6] of 2.86 ×10⁻⁷ M. Further, the CC50 at 48 h in series [7] was determined as 6510 nM.

As for `Nc1nc(F)nc2c1ncn2[C@@H]1O[C@H](CO)[C@@H](O)[C@@H]1O` [FLUDARABINE], in series [2], the CC50 came out at 1100 nM.

On to `Clc1cccc(C(c2ccc3[nH]cnc3c2)n2ccnc2)c1` (configuration not stated) [LIAROZOLE], for which, in series [1], the negative-log IC50 (pIC50) was 8.64.

As to `C=C1/C(=C\C=C2/CCC[C@]3(C)C([C@H](C)C/C=C/S(=O)(=O)C(C)(C)C)=CC[C@@H]23)C[C@@H](O)C[C@@H]1O` [LUNACALCIPOL], in series [1], the pIC50 is 7.57.
